Experiment: Toxicity liver stage against HepG2, at 10uM
Assay type: cell-based
Design: test concentration 10 uM, cell line HepG2-A16-CD81EGFP
Conditions: human, HepG2-A16-CD81EGFP cells; read-out: INHIBITION
Summary of the method: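 Uninfected HepG2-A16-CD81EGFP cells, 3 × 10^3 per well, 1536-well, plated on prespotted compound at 10 μM final, parasite-free screening media added to match infected plates; puromycin 10 μM positive, DMSO 0.5% negative; run in parallel with 48 h PbLuc assay at 37 °C, 5% CO2; viability by CellTiter-Glo luminescence, normalized to controls.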

Compound	cytotoxicity at 10 µM [%]
CC(C)c1nc(CN2CCN(C(=O)CN3CCOCC3)CC2)no1	-7.8
O=C(CCn1nc(C(=O)Nc2ccccc2)ccc1=O)Nc1nccs1	-2.83
O=C1CCNc2cc3c(cc2CN1CC1CC1)OCO3	-5.83
COc1ccc(-c2nc(C#N)c(N(C)C)o2)cc1S(=O)(=O)N(C)C	-7.19
Cc1nc(C(=O)N2CCN(S(C)(=O)=O)CC2)c(-c2ccccc2)s1	3.23
O=C1CSC(C(F)(F)F)c2c(O)nn(C3CCCC3)c2N1 (configuration not stated)	3.49
CC(C)Cn1cnc2ccc(NC(=O)CCCn3cccn3)cc2c1=O	-4.06
COc1cccc2sc(OC3CN(C(=O)C4=COCCO4)C3)nc12	4.91
CC(C)N(C)C(=O)C1=NOC2(CCN(C(=O)c3cccn3C)C2)C1 (configuration not stated)	-122
Cc1cccc(Cn2c(=O)[nH]c3csnc3c2=O)c1	3.46
O=C(c1nc(COc2ccc3c(c2)OCO3)no1)N1CCCC1	10.3
O=C1NC(c2ccccc2)=N[C@@]12CC[C@@H]1CN(Cc3ccco3)C[C@@H]12	-4.34
CN1CC(Oc2ccc(Cl)cc2)=NC(SCC(=O)c2ccccc2)=N1	-0.731
Cc1cc(NCCCOC(C)C)c2nncn2n1	6.17
O=C(Nc1cc(-c2ccccn2)no1)C1CC1	-5.34
CC(=O)N1CCC1c1cc(N2CCNC(=O)C2)nc(C)n1 (configuration not stated)	-1.62
Cc1noc(C2(C)CCCN(C(=O)C(C)C)C2)n1 (configuration not stated)	-3.97
NC(=O)c1cnc(-c2ccccc2)nc1CCNC(=O)CN1CCCC1	-1.25
Cc1cc(-c2ccccc2C(=O)O)nc(C2CCCN2S(C)(=O)=O)n1 (configuration not stated)	-3.67
Cn1c(CN2CCCc3cc(F)cc(F)c32)cc(=O)n(C)c1=O	17.3
Cn1cc(C(O)CNC(=O)c2sccc2OC(F)F)cn1 (configuration not stated)	0.606
CC(C(=O)NC1CC1)S(=O)(=O)Cc1nc(Cc2ccccc2)no1 (configuration not stated)	5.42
CN(C)c1nc(CNC(=O)NC2CCc3ccccc32)cs1 (configuration not stated)	-3.41

Compound	cytotoxicity at 10 µM [%]
CCN(CC)S(=O)(=O)NC1CCN(c2ccc(OC)cc2)CC1	3.38
CCN(CC1CCOC1)C(=O)Cn1nnn(-c2cccs2)c1=O (configuration not stated)	-49.7
CCn1ccnc1CNCc1ccc(C)cc1OC(C)(C)C	1.03
CSCc1cc(F)ccc1CNC(=O)N1CCOCC1	8.06
CC1CCCN(CCCNC(=O)c2cn(C)nc2-c2cccnc2)C1 (configuration not stated)	-3.24
CC(CCc1ccccc1F)C(=O)NS(C)(=O)=O (configuration not stated)	3.12
O=C1CCCN1Cc1nnc(SCc2ccc3c(c2)CCC3)o1	2.03
Cc1ccc(-c2noc(CN3CCC(c4ccn[nH]4)CC3)n2)cc1	12.6
O=S(=O)(CCNCc1ccc(Cl)cc1)N1CCOCC1	4.68
CCc1noc(CN(Cc2cccs2)C2CC2)n1	1.44
O=C(O)c1nnn(-c2cccc(C(F)(F)F)c2)c1C1CC1	-2.02
CC(C)c1nnc2n1CC(CNCc1nc3ccccc3o1)CC2 (configuration not stated)	-1.85
Cc1cccc(N(CCC(N)=O)C(=O)c2cnccn2)c1	-1.74
CCc1nc(C(=O)N2CCN(Cc3ccc(Cl)cc3)CC2)c[nH]1	-6.85
CNC(=O)NC(=O)CN1CCN(CC(F)(F)F)CC1(C)C	10.7
CN(C)C(=O)c1ccccc1NC(=O)N(C)Cc1ccccc1O	-1.03
CCCN(CC1CC1)C(=O)CN1CCCC1c1cnn(C)c1 (configuration not stated)	2.45
CN(c1nc(CSc2nnc(Cn3cncn3)o2)cs1)C1CC1	6.6
Cc1cc(NC(=O)CN(c2ccccc2)C(C)C)on1	-1.54
CCCC(=O)NC(C)(C)Cc1ccccc1OC	5.55
CS(=O)(=O)Cc1ccc(CNc2ncc(C#N)cc2Cl)cc1	3.47
CN(Cc1ccco1)C(=O)CN1CCN(C)c2ccccc2C1	-7.2
CC1(C)CN(C(=O)c2ccc3nncn3c2)CCS1	-4.5

Compound	cytotoxicity at 10 µM [%]
CCc1nc(CC)n(CC(=O)NCc2cccc(C)c2)n1	-2.25
CCCNC(c1cccnc1)c1ccc(F)cc1F (configuration not stated)	-2
CC(C)N(CCCNC(=O)C1CCOCC1)S(C)(=O)=O	0.617
COCCNC(=O)Cn1cc(NC(=O)c2cc(Cl)c(Cl)n2C)cn1	-4.01
O=C(c1cc(F)ccc1Br)N1CCN(C(=O)C2CC2)CC1	4.9
N#CCCCn1nnnc1Cc1ccc(Br)cc1	1.56
Cc1ccc(C2CSCCN2C(=O)c2ccoc2C)o1 (configuration not stated)	13.8
CCS(=O)(=O)N1CCN(C(C)c2ncc(-c3ccccc3)o2)CC1 (configuration not stated)	3.44
CCC[C@@H](NC(N)=O)C(=O)N1CCc2ccccc2CC1	7.79
CCC1CN(Cc2ccccc2)CCN1Cc1nnc(C2CCC2)o1 (configuration not stated)	-11.2
CCOCC1CN(S(=O)(=O)c2cccc(C)c2)Cc2nccn2C1 (configuration not stated)	-108
O=C(c1ccnn1-c1ccc2ccccn12)N1CCOCC1	-108
CN(C)c1nccc(-c2cnc(N(C)C)[nH]c2=O)n1	-1.17
CC(C)NC(=O)NCc1cc(-c2cccc(Cl)c2)nn1C	3.66
COc1cc(OC)cc(-n2ccnc2-c2cc3n(n2)CCNC3)c1	-12.2
CN(C)C1CCCN(C(=O)c2cccc(-c3ncc[nH]3)c2)CC1 (configuration not stated)	4.2
Cc1cnc(CNC(=O)CC2CCc3ccccc32)cn1 (configuration not stated)	-0.862
CCCn1c(C)c(CC(=O)NCC(C)O)c2c1CC(C)(C)CC2=O (configuration not stated)	-7.57
Cc1nc(CC(=O)N2CCCC2c2nc(C(C)C)no2)cs1 (configuration not stated)	4.33
CSCC(=O)N1CCc2[nH]nc(-c3ccc4c(c3)OCO4)c2C1	-139
CCCn1ccnc1CN1CC[C@@H](NC(=O)c2cccnc2)[C@H](O)C1	-7.31
Cc1cnc(C(=O)N2CCN(C(=O)CC(C)C)[C@@H]3CS(=O)(=O)C[C@@H]32)cn1	-3.06
O=C(c1ccc(S(=O)(=O)N2CCNCC2)cc1)N1CCCC(O)C1 (configuration not stated)	8.48

Compound	cytotoxicity at 10 µM [%]
CCN(Cc1cnn(C)c1)C[C@H]1CC[C@@H](Cc2ccc(C)nc2)O1	5.24
CC(=O)N1CCc2[nH]cnc2C1C1=CCCN(CCn2cccc2)C1 (configuration not stated)	0.375
O=C(Nc1ccc(F)cc1)C1CNCCN1C(=O)CSc1ccncc1 (configuration not stated)	-0.316
CC(C)n1cc(CN(Cc2ccsc2)CC2CCCO2)cn1 (configuration not stated)	-7.89
Cc1ccc(Oc2ncccc2CNC(=O)C2COC(=O)N2)c(F)c1F (configuration not stated)	1.82
COCCN1CCC(CNc2nccc(-c3cnn(C)c3)n2)CC1	-130
Cc1ccc(C(=O)N2CCCC(N)CC2)cc1N1CCNC1=O (configuration not stated)	-4.35
c1cc(CCNc2ncnc3c2CCN(Cc2ccoc2)CC3)ccn1	9.08
Cc1nc(N2Cc3cnn(Cc4ccc(F)cc4)c3C2)no1	-3.05
Cc1cnccc1NCCNC1CCSCC1	-9.44
Cc1c(-c2c(-c3ccccc3)ncn2[C@H](CO)C(=O)O)cnn1C	4.28
COCCN(C)C[C@@H]1CN(C(=O)c2ccc(C)c(Cl)c2)C[C@@H]1CO	-0.678
CCCNC(=O)C(C)Oc1ccc(F)cc1 (configuration not stated)	-3.76
CCCN1CCC(Cc2noc(-c3cc4cccnc4nc3C)n2)CC1	-0.749
CCCS(=O)(=O)N1C[C@H]2OC(=O)N(CCc3cccc(Cl)c3)[C@H]2C1	-2.12
CN(C)C(=O)c1ccc2c(c1)N(C)C(CC(=O)NC(C)(C)CO)CO2 (configuration not stated)	8.38
CCC(CO)N(Cc1ccccn1)C(=O)c1ccc2c(c1)CCO2 (configuration not stated)	-14.2
CN(Cc1ccon1)C(=O)C1CC(=O)N(Cc2ccncc2)C1 (configuration not stated)	-0.368
c1ccc(Cc2noc(CN3CCOC(Cn4cncn4)C3)n2)cc1 (configuration not stated)	1.28
Cc1nc(C2CCCN2CC(=O)N(C)Cc2ccsc2)no1 (configuration not stated)	-8.21
CC(C(=O)NCc1ccnc(N2CCCC2)c1)n1cccn1 (configuration not stated)	0.309
COC(=O)c1cc(C(=O)N2CCCCC2C)n(-c2ccccc2)n1 (configuration not stated)	-13.7
CCn1cnnc1C1CCN(C(=O)c2cc3c(s2)CCCC3)CC1	-1.76

Compound	cytotoxicity at 10 µM [%]
CCCc1noc(CCC(=O)N2CCCC2c2ccncc2)n1 (configuration not stated)	-2.42
c1cnn(-c2ccc(CN3CCCC(Cn4cncn4)C3)cc2)c1 (configuration not stated)	-2.63
CCc1n[nH]c(C2CN(Cc3nnc(C4CC4)o3)CCO2)n1 (configuration not stated)	-14.3
Cc1nc(CN2CCCC(N(C)Cc3nccn3C)C2)no1 (configuration not stated)	-16.8
Cc1nc(C(=O)N2CCCC2c2c(C)nn(C)c2C)cs1 (configuration not stated)	-15.8
CCn1cc(CN2CCCN(C(=O)CCCn3cncn3)CC2)cn1	-12.5
CC(C)c1noc(C(C)N2CCN(Cc3ccsc3)CC2)n1 (configuration not stated)	-6.85
CC(=O)NCC1CCN(C(=O)c2csc(-c3ccc(C)cc3C)n2)CC1	-10.8
Cc1cn2c(n1)CCC(NC(=O)c1ccc(CS(C)(=O)=O)o1)C2 (configuration not stated)	-5
c1nnc(Nc2cncc(C3CCCN3)n2)s1 (configuration not stated)	3.58
Cc1nnc([C@@H]2C[C@H]3CN(C(=O)c4c(C)noc4C)C[C@H]3O2)[nH]1	15.2
Cc1nc(Nc2nncs2)cc(C2CNC2)n1	5.88
O=C1CC[C@H]2[C@H](CCN2c2ccccn2)N1CC1CCOCC1	-36.4
CC(C)c1nn(C)c(N(C)C)c1CNC1CCN(C2CC2)CC1	5.6
CC(C)N(CC(=O)O)Cc1cccc(Br)c1	-8.67
CN(C)C(=O)COCc1nn(C)c2c1CCN(Cc1ccco1)C2	-131
Cc1nn(C)c(Cl)c1CNCc1cccnc1N1CCN(C)CC1	-9
CC(C)N(C)Cc1cncc2c1CCN(C(=O)c1cccc(C#N)c1)C2	4.01
CNC(=O)[C@H]1C[C@H]2CN(C(=O)Nc3ccc(F)cc3)C[C@@H]1O2	3.28
Cc1cnn(CC2CN(C=C3NN=C(c4occc4C)O3)CCO2)c1 (configuration not stated)	-2.9
